Data: ChEMBL document CHEMBL3045579, “Herbicidal activity of cineole derivatives” (2010)
Active and inactive are the calls of the source.

Assays:
[1] = tested on: Radish; assay: Pre-emergence herbicidal activity against Raphanus sativus var.Long scarlet (radish) seeds assessed as seed germination inhibition at 1 mol/l at 25 degC after 72 hr by laboratory-based agar medium bioassay; format: functional, organism-based
How it was run: (§1)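 Solutions tested at 1 to 1 × 10^-4 mol L^-1. 10 seeds/dish, 5 randomized replicate dishes angled ~70°. Incubated 72 h at 25 °C in light. Solvent and no-solvent controls. Germination, root length and shoot length recorded.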

[2] = tested on: Radish; assay: Pre-emergence herbicidal activity against Raphanus sativus var.Long scarlet (radish) seeds assessed as concentration required to suppress root growth at 25 degC after 72 hr by laboratory-based agar medium bioassay; format: functional
[3] = tested on: Radish; assay: Pre-emergence herbicidal activity against Raphanus sativus var.Long scarlet (radish) seeds assessed as concentration required to suppress seed germination at 25 degC after 72 hr by laboratory-based agar medium bioassay; format: functional
[4] = tested on: Lolium rigidum; assay: Pre-emergence herbicidal activity against Lolium rigidum seeds assessed as seed germination at 0.1 mol/l at 25 degC after 72 hr by laboratory-based agar medium bioassay relative to 1,8-Cineole; format: functional
How it was run: (§2)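 Agar-plate assay as above: compound in organic solvent evaporated onto Ca/B water agar, 10 seeds × 5 dishes, 72 h at 25 °C in light. Germination, root length or shoot length at 0.1 mol L^-1 expressed relative to 1,8-cineole.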

[5] = tested on: Lolium rigidum; assay: Pre-emergence herbicidal activity against Lolium rigidum seeds assessed as root length at 0.1 mol/l at 25 degC after 72 hr by laboratory-based agar medium bioassay relative to 1,8-Cineole; format: functional; how it was run: as §2
[6] = tested on: Radish; assay: Pre-emergence herbicidal activity against Raphanus sativus var.Long scarlet (radish) seeds assessed as shoot length at 0.1 mol/l at 25 degC after 72 hr by laboratory-based agar medium bioassay relative to control; format: functional; how it was run: as §1
[7] = tested on: Radish; assay: Pre-emergence herbicidal activity against Raphanus sativus var.Long scarlet (radish) seeds assessed as seed germination at 0.1 mol/l at 25 degC after 72 hr by laboratory-based agar medium bioassay relative to control; format: functional; how it was run: as §1
[8] = tested on: Radish; assay: Pre-emergence herbicidal activity against Raphanus sativus var.Long scarlet (radish) seeds assessed as shoot length at 0.1 mol/l at 25 degC after 72 hr by laboratory-based agar medium bioassay relative to 1,8-Cineole; format: functional; how it was run: as §2
[9] = tested on: Lolium rigidum; assay: Pre-emergence herbicidal activity against Lolium rigidum seeds assessed as shoot length at 0.1 mol/l at 25 degC after 72 hr by laboratory-based agar medium bioassay relative to control; format: functional; how it was run: as §1
[10] = tested on: Radish; assay: Pre-emergence herbicidal activity against Raphanus sativus var.Long scarlet (radish) seeds assessed as root length at 0.1 mol/l at 25 degC after 72 hr by laboratory-based agar medium bioassay relative to control; format: functional; how it was run: as §1
[11] = tested on: Radish; assay: Pre-emergence herbicidal activity against Raphanus sativus var.Long scarlet (radish)seeds assessed as seed germination inhibition at 25 degC after 72 hr by laboratory-based agar medium bioassay; format: functional, organism-based; how it was run: as §1
[12] = tested on: Lolium rigidum; assay: Pre-emergence herbicidal activity against Lolium rigidum seeds assessed as concentration required to suppress seed germination at 25 degC after 72 hr by laboratory-based agar medium bioassay; format: functional
[13] = tested on: Lolium rigidum; assay: Pre-emergence herbicidal activity against Lolium rigidum seeds assessed as root length at 0.1 mol/l at 25 degC after 72 hr by laboratory-based agar medium bioassay relative to control; format: functional; how it was run: as §1
[14] = tested on: Lolium rigidum; assay: Pre-emergence herbicidal activity against Lolium rigidum seeds assessed as concentration required to suppress shoot growth at 25 degC after 72 hr by laboratory-based agar medium bioassay; format: functional
[15] = tested on: Lolium rigidum; assay: Pre-emergence herbicidal activity against Lolium rigidum seeds assessed as shoot length at 0.1 mol/l at 25 degC after 72 hr by laboratory-based agar medium bioassay relative to 1,8-Cineole; format: functional; how it was run: as §2
[16] = tested on: Radish; assay: Pre-emergence herbicidal activity against Raphanus sativus var.Long scarlet (radish) seeds assessed as concentration required to suppress shoot growth at 25 degC after 72 hr by laboratory-based agar medium bioassay; format: functional
[17] = tested on: Radish; assay: Pre-emergence herbicidal activity against Raphanus sativus var.Long scarlet (radish) seeds assessed as seed germination at 0.1 mol/l at 25 degC after 72 hr by laboratory-based agar medium bioassay relative to 1,8-Cineole; format: functional; how it was run: as §2
[18] = tested on: Radish; assay: Pre-emergence herbicidal activity against Raphanus sativus var.Long scarlet (radish) seeds assessed as root length at 0.1 mol/l at 25 degC after 72 hr by laboratory-based agar medium bioassay relative to 1,8-Cineole; format: functional; how it was run: as §2
[19] = tested on: Lolium rigidum; assay: Pre-emergence herbicidal activity against Lolium rigidum seeds assessed as concentration required to suppress root growth at 25 degC after 72 hr by laboratory-based agar medium bioassay; format: functional
[20] = tested on: Lolium rigidum; assay: Pre-emergence herbicidal activity against Lolium rigidum seeds assessed as seed germination at 0.1 mol/l at 25 degC after 72 hr by laboratory-based agar medium bioassay relative to control; format: functional; how it was run: as §1
[21] = tested on: Radish; assay: Pre-emergence herbicidal activity against Raphanus sativus var.Long scarlet (radish) seeds assessed as root growth inhibition at 25 degC after 72 hr by laboratory-based agar medium bioassay; format: functional, organism-based; how it was run: as §1
[22] = tested on: Radish; assay: Pre-emergence herbicidal activity against Raphanus sativus var.Long scarlet (radish) seeds assessed as shoot growth inhibition at 25 degC after 72 hr by laboratory-based agar medium bioassay; format: functional, organism-based; how it was run: as §1
[23] = tested on: Lolium rigidum; assay: Pre-emergence herbicidal activity against Lolium rigidum seeds assessed as shoot growth inhibition at 0.001 to 0.01 mol/l at 25 degC after 72 hr by laboratory-based agar medium bioassay; format: functional, organism-based; how it was run: as §1
[24] = tested on: Radish; assay: Pre-emergence herbicidal activity against Raphanus sativus var.Long scarlet (radish) seeds assessed as shoot growth inhibition at 1 mol/l at 25 degC after 72 hr by laboratory-based agar medium bioassay; format: functional, organism-based; how it was run: as §1
[25] = tested on: Radish; assay: Pre-emergence herbicidal activity against Raphanus sativus var.Long scarlet (radish) seeds assessed as root length at 0.1 mol/l at 25 degC after 72 hr by filter paper bioassay relative to control; format: functional
How it was run: (§3)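 Seeds on sterile filter paper wetted with 1 mL aqueous solution containing 3.4 × 10^-4 g mL^-1 Tween 80. Eucalyptus oil tested at 0.0154 g mL^-1, giving about 0.1 mol L^-1 1,8-cineole. Dishes sealed and kept flat. 10 seeds/dish, 5 dishes. Incubated 72 h at 25 °C under 135–195 μE m^-2 s^-1 light. Germination, root length or shoot length compared with control.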

[26] = tested on: Radish; assay: Pre-emergence herbicidal activity against Raphanus sativus var.Long scarlet (radish) seeds assessed as concentration required to suppress seed germination at 25 degC after 72 hr by filter paper bioassay; format: functional
How it was run: (§4)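 Two seed-plate formats. Filter paper: sterile paper wetted with 1 mL aqueous solution containing 3.4 × 10^-4 g mL^-1 Tween 80, dish sealed and flat. 10 seeds/dish, 5 dishes per concentration. Incubated 72 h at 25 °C under light. Threshold taken by one-way ANOVA at P = 0.05.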

[27] = tested on: Lolium rigidum; assay: Pre-emergence herbicidal activity against Lolium rigidum seeds assessed as concentration required to suppress root growth at 25 degC after 72 hr by filter paper bioassay; format: functional; how it was run: as §4
[28] = tested on: Lolium rigidum; assay: Pre-emergence herbicidal activity against Lolium rigidum seeds assessed as seed germination at 0.1 mol/l at 25 degC after 72 hr by filter paper bioassay relative to control; format: functional; how it was run: as §3
[29] = tested on: Radish; assay: Pre-emergence herbicidal activity against Raphanus sativus var.Long scarlet (radish) seeds assessed as seed germination at 0.1 mol/l at 25 degC after 72 hr by filter paper bioassay relative to control; format: functional; how it was run: as §3
[30] = tested on: Lolium rigidum; assay: Pre-emergence herbicidal activity against Lolium rigidum seeds assessed as shoot length at 0.1 mol/l at 25 degC after 72 hr by filter paper bioassay relative to control; format: functional; how it was run: as §3
[31] = tested on: Radish; assay: Pre-emergence herbicidal activity against Raphanus sativus var.Long scarlet (radish) seeds assessed as concentration required to suppress root growth at 25 degC after 72 hr by filter paper bioassay; format: functional; how it was run: as §4
[32] = tested on: Lolium rigidum; assay: Pre-emergence herbicidal activity against Lolium rigidum seeds assessed as concentration required to suppress seed germination at 25 degC after 72 hr by filter paper bioassay; format: functional; how it was run: as §4
[33] = tested on: Lolium rigidum; assay: Pre-emergence herbicidal activity against Lolium rigidum seeds assessed as root length at 0.1 mol/l at 25 degC after 72 hr by filter paper bioassay relative to control; format: functional; how it was run: as §3
[34] = tested on: Lolium rigidum; assay: Pre-emergence herbicidal activity against Lolium rigidum seeds assessed as concentration required to suppress shoot growth at 25 degC after 72 hr by filter paper bioassay; format: functional; how it was run: as §4
[35] = tested on: Radish; assay: Pre-emergence herbicidal activity against Raphanus sativus var.Long scarlet (radish) seeds assessed as shoot length at 0.1 mol/l at 25 degC after 72 hr by filter paper bioassay relative to control; format: functional; how it was run: as §3
[36] = tested on: Radish; assay: Pre-emergence herbicidal activity against Raphanus sativus var.Long scarlet (radish) seeds assessed as concentration required to suppress shoot growth at 25 degC after 72 hr by filter paper bioassay; format: functional; how it was run: as §4

Structure (SMILES)	Activity [2]	Activity [3]	Ratio [4]	Ratio [5]	Activity [6] [%]	Activity [7] [%]	Ratio [8]	Activity [9] [%]	Activity [10] [%]	Activity [12] [mol/L]	Activity [13] [%]	Activity [14] [mol/L]	Ratio [15]	Activity [16]	Ratio [17]	Ratio [18]	Activity [19] [mol/L]	Activity [20] [%]	other results
CCCCCC(=O)O[C@@H]1C[C@@]2(C(C)C)CC[C@@]1(C)O2 (racemic) [2-Exo-hexoxy-1,4-cineole]																			Activity [1]: inactive
CC(C)[C@]12CC[C@@](C)(O1)[C@H](OC(=O)c1ccccc1)C2 (racemic) [2-exo-benzoxy-1,4-cineole]	0.01 mol/L	inactive	0.7	0.8	64	82.9	1	23.7	54.7	0.1	28	0.0001	1.2	0.01 mol/L	0.4	0.7	0.0001	46.3	Activity [11]: inactive
CC(C)(C)CC(=O)O[C@H]1C[C@@]2(C)CC[C@H]1C(C)(C)O2 (racemic) [3-exo-t-butylacetoxy-1,8-cineole]	inactive	0.1 mol/L	0.3	0.3	90.9	31.4	0.7	44.8	72.5	0.1	64.9	0.001	0.6	inactive	1.1	0.5	0.01	97.8	Activity [21]: inactive; Activity [22]: inactive
CC12CCC(C(=O)C1)C(C)(C)O2 (racemic) [3-oxo-1,8-cineole]	0.01 mol/L	0.01 mol/L	0.9	1.2	29.3	10	2.2	18.2	20.5	0.1	18.9	0.0001	1.6	0.01 mol/L	3.4	1.8	0.1	33.3	Activity [23]: inactive
Cc1ccccc1CO[C@@H]1C[C@@]2(C(C)C)CCC1(C)O2 [CINMETHYLIN]	0.0001 mol/L	1 mol/L			62.5	85.7	1		36.5					0.01 mol/L	0.4	0.8			Activity [24]: inactive
CC12CCC(CC1)C(C)(C)O2 [EUCALYPTOL]																			Activity [25]: 37.1%; Activity [26]: 0.1 mol/L; Activity [27]: 0.1 mol/L; Activity [28]: 30.2%; Activity [29]: 34.1%; Activity [30]: 28.4%; Activity [31]: 1 mol/L; Activity [32]: 0.1 mol/L; Activity [33]: 22.4%; Activity [34]: 0.1 mol/L; Activity [35]: 64.7%; Activity [36]: 1 mol/L
